These results are taken from ChEMBL document CHEMBL3596173, “Structural Requirements for CNS Active Opioid Glycopeptides” (J Med Chem, 2015).

Starred links: 1 amine or outer side, 2 acyl side, 3 side chain; linkers in the order of their positions; H or OH if unused. Positions of bridges follow the written chain, without caps; N, C: chain ends. Non-standard residues stand in square brackets, D forms with d. Residues, ends and D or L forms follow the SMILES beside them. *: point of attachment. X1 = OC[C@H]1O[C@@H](O[C@H]2[C@H](O)[C@@H](O)[C@H](*)O[C@@H]2CO)[C@H](O)[C@@H](O)[C@@H]1O; βGlc = OC[C@H]1O[C@@H](*)[C@H](O)[C@@H](O)[C@@H]1O; dPen = CC(C)(S)[C@@H](N)C(=O)O; CH2CH2 = C(C[*:2])[*:1]; Aib = CC(C)(N)C(=O)O; Ava = NCCCCC(=O)O; GABA = NCCCC(=O)O

Assay [1] deals with T1, Delta-type opioid receptor (Homo sapiens, UniProt P41143). Put plainly: Displacement of [3H]-naltrindole from human delta opioid receptor expressed in CHO cells at 10 uM after 3 hrs by scintillation counting analysis relative to control. The assay is classed as cell-based. For orientation: In a radioligand displacement assay an active substance lowers the binding of a labelled ligand.

In assay [2] the target is Mu-type opioid receptor (Homo sapiens, UniProt P35372). Put plainly: Displacement of [3H]-DAMGO from human mu opioid receptor expressed in CHO cells after 60 mins by scintillation counting analysis. The assay is classed as cell-based. In short, it runs like this:
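Membranes from CHO cells stably expressing human μ receptor were incubated with 0.25 nM (final) [3H]DAMGO in 50 mM Tris-HCl pH 7.5 for 60 min at 25 °C. Bound radioligand was separated by glass-fiber filtration with cold buffer washes and counted by scintillation. IC50 came from a least-squares log-probit fit, and Ki from IC50/(1+S).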

In assay [3] the target is T2, Kappa-type opioid receptor (Homo sapiens, UniProt P41145). As to the kind of experiment: Displacement of [3H]-U69593 from human kappa opioid receptor expressed in CHO cells at 10 uM after 60 mins by scintillation counting analysis […]. It is filed as cell-based.
For assay [4], the target named is T1, Delta-type opioid receptor. As to the kind of experiment: Displacement of [3H]-naltrindole from human delta opioid receptor expressed in CHO cells after 3 hrs by scintillation counting analysis. It is filed as cell-based. In short, it runs like this:
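Binding used CHO-cell membranes bearing human δ receptor and 0.2 nM (final) [3H]naltrindole, incubated 3 h at 25 °C in 50 mM Tris-HCl pH 7.5. Nonspecific binding was defined with 100 μM naloxone. Samples were glass-fiber filtered, washed with cold buffer and scintillation counted. IC50 came from a log-probit least-squares fit and was converted to Ki as IC50/(1+S).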

Assay [5] concerns Mus musculus. Put plainly: Antinociceptive activity in icv dosed ICR mouse by 55 degC warm water tail-flick test. It is filed as functional. Background: Thermal pain tests record how soon the animal reacts.
Assay [6] concerns Mus musculus. As to the kind of experiment: Antinociceptive activity in iv dosed ICR mouse by 55 degC warm water tail-flick test. It is filed as functional.
Assay [7] has as its target T2, Kappa-type opioid receptor. As to the kind of experiment: Displacement of [3H]-U69593 from human kappa opioid receptor expressed in CHO cells after 60 mins by scintillation counting analysis. It is filed as cell-based. Put shortly: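 Human κ receptor stably expressed in CHO cells was used as a membrane prep. It was incubated with 1 nM (final) [3H]U69,593 for 60 min at 25 °C in 50 mM Tris-HCl pH 7.5, with 10 μM naloxone defining nonspecific binding. Samples were filtered through glass-fiber filters presoaked ≥30 min in 0.1% polyethylenimine, washed cold and scintillation counted. Ki was derived from a log-probit IC50 via IC50/(1+S).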

Assay [8] deals with Mus musculus. Put plainly: Antinociceptive activity in icv dosed CD-1 mouse assessed as time required to show maximum activity by 55 degC warm water tail-flick test. The assay is classed as functional. In short, it runs like this:
(§1)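 Male CD-1 mice (27−30 g), 8−10 per group. Compound in distilled water, given icv under light ether anaesthesia, 2 mm caudal and 2 mm lateral from bregma. 55 °C warm-water tail-flick: baseline latency taken first, and mice not responding within 5 s excluded. Retested at various times after dosing. %Antinociception = 100(test − control latency)/(10 − control latency). A50 doses derived.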

For assay [9], the system named is Mus musculus. As to the kind of experiment: Antinociceptive activity in iv dosed CD-1 mouse assessed as time required to show maximum activity by 55 degC warm water tail-flick test. The assay is classed as functional. Put shortly:
(§2)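 Male CD-1 mice (27−30 g), 8−10 per group. Compound in 0.9% saline, injected into the tail vein at 0.1 mL/10 g after the vein was dilated in 40 °C water. Tail immersion in 55 °C water, with baseline latency first and 5 s non-responders excluded. Tested at intervals post-dose. %Antinociception = 100(test − control latency)/(10 − control latency). A50 values obtained.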

In assay [10] the test system is Mus musculus. As to the kind of experiment: Antinociceptive activity in icv dosed CD-1 mouse assessed as time duration of activity by 55 degC warm water tail-flick test. The assay is classed as functional. In short, it runs like this:
as §1

Assay [11] deals with Mus musculus. As to the kind of experiment: Antinociceptive activity in iv dosed CD-1 mouse by 55 degC warm water tail-flick test. The assay is classed as functional. In short, it runs like this:
as §2

Assay [12] relates to Mus musculus. As to the kind of experiment: Antinociceptive activity in icv dosed CD-1 mouse by 55 degC warm water tail-flick test. It is filed as functional. In short, it runs like this: as §1
Assay [13] deals with T1, Delta-type opioid receptor. As to the kind of experiment: Binding affinity to delta opioid receptor (unknown origin). Put shortly:
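Membranes from CHO cells stably expressing the human δ-opioid receptor. Incubated 3 h at 25 °C with 0.2 nM [3H]naltrindole in 50 mM Tris-HCl, pH 7.5. Nonspecific binding with 100 μM naloxone. Glass-fibre filtration, cold-buffer washes, scintillation counting. IC50 from log-probit least-squares fit, converted to Ki.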

In assay [14] the target is T2, Kappa-type opioid receptor. As to the kind of experiment: Binding affinity to kappa opioid receptor (unknown origin). In short, it runs like this: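 CHO cell membranes stably expressing the human κ-opioid receptor. Incubated with 1 nM [3H]U69,593 for 60 min at 25 °C in 50 mM Tris-HCl, pH 7.5. Naloxone 10 μM defined nonspecific binding. Filters presoaked at least 30 min in 0.1% polyethylenimine, then washed and counted. Ki calculated from IC50 (log-probit fit).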

Assay [15] has as its system Mus musculus. As to the kind of experiment: Antinociceptive activity in iv dosed CD-1 mouse assessed as time duration of activity by 55 degC warm water tail-flick test. The assay is classed as functional. Put shortly: as §2

Chain of Mu-type opioid receptor (P35372 whole entry): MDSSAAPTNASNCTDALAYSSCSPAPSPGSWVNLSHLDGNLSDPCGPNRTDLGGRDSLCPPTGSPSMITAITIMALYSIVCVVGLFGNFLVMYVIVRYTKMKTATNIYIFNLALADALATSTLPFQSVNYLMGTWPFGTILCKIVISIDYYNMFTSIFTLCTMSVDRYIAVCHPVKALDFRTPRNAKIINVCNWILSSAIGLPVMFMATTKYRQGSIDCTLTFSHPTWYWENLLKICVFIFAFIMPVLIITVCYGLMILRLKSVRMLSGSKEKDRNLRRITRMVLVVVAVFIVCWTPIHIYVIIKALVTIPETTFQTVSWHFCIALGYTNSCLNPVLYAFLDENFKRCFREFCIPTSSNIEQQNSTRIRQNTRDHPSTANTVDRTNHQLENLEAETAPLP
T1 sequence (P41143 whole entry): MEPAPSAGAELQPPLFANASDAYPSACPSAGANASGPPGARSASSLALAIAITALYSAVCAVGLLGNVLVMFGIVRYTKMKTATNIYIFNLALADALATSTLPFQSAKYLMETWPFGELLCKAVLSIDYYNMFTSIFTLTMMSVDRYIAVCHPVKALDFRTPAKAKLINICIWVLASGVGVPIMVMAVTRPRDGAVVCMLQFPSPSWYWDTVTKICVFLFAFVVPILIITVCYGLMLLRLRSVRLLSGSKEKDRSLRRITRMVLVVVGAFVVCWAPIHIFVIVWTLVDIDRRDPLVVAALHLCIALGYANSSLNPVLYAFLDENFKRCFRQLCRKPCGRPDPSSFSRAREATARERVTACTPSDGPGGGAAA
T2 sequence (P41145 whole entry): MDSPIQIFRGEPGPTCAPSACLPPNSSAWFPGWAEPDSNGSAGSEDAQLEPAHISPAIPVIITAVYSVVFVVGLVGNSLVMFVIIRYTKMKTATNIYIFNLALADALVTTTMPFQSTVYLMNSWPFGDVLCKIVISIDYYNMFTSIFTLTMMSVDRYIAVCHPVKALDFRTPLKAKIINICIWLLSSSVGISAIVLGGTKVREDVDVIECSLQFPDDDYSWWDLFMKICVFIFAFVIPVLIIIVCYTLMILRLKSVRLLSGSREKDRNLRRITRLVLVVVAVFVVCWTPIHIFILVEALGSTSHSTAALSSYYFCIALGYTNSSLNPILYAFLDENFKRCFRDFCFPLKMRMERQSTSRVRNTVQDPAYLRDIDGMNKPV

Usually Ki stands for the equilibrium dissociation constant of an inhibitor or competing ligand from its target. Low values mean a stronger hold on the target, high ones a looser hold on the target. Turning to `CC(C)C[C@H](NC(=O)[C@H](CO[C@@H]1O[C@H](CO)[C@@H](O)[C@H](O)[C@H]1O)NC(=O)[C@H](CCCCN)NC(=O)[C@H](CC(C)C)NC(=O)[C@H](C)NC(=O)[C@H](CC(N)=O)NC(=O)[C@H](CC(N)=O)NC(=O)C(C)(C)NC(=O)[C@H](CC(C)C)NC(=O)[C@H](CC(N)=O)NC(=O)CNC(=O)CNC(=O)[C@H](Cc1ccccc1)N(C)C(=O)CNC(=O)[C@@H](C)NC(=O)[C@@H](N)Cc1ccc(O)cc1)C(N)=O`, the Activity in [1] was 0%; in assay [3], 16%. Besides, the inhibition constant Ki in assay [2] stood at 0.12 µM.
Turning to `CC(C)C[C@H](NC(=O)[C@H](Cc1ccccc1)NC(=O)CNC(=O)[C@@H](NC(=O)[C@@H](N)Cc1ccc(O)cc1)[C@@H](C)O)C(=O)N[C@@H](CO[C@@H]1O[C@H](CO)[C@@H](O[C@@H]2O[C@H](CO)[C@@H](O)[C@H](O)[C@H]2O)[C@H](O)[C@H]1O)C(N)=O` (H-YTGFLS(X1)-NH2), the inhibition constant (Ki) in assay [4] turned out to be 0.0092 µM; in [2] it was 0.005 µM; in [7] it was 0.042 µM. Also, the values for the A50 in assay [5] and in [6] were 0.018 nmol and 4.07 µmol/kg, respectively.
With `CC(C)C[C@H](NC(=O)[C@H](CO[C@@H]1O[C@H](CO)[C@@H](O)[C@H](O)[C@H]1O)NC(=O)[C@H](CCCCN)NC(=O)[C@H](CC(C)C)NC(=O)[C@H](C)NC(=O)[C@H](CCCCN)NC(=O)[C@H](CCC(=O)O)NC(=O)C(C)(C)NC(=O)[C@H](CC(C)C)NC(=O)[C@H](CC(N)=O)NC(=O)CCCNC(=O)[C@H](CC(C)C)NC(=O)[C@H](Cc1ccccc1)NC(=O)CNC(=O)[C@@H](NC(=O)[C@@H](N)Cc1ccc(O)cc1)[C@@H](C)O)C(N)=O` (H-YTGFL[GABA]NL[Aib]EKALKS(βGlc)L-NH2), the Ki in assay [4] worked out at 0.0042 µM; in assay [2], 0.0043 µM; in assay [7], 0.011 µM. Moreover, the Time in assay [8] was determined as 10 min; in [9], 30 min; in assay [10], 90 min. Also, the A50 was 0.31 µmol/kg in assay [11] and 0.046 nmol in [12].
On to `CC(C)C[C@H](NC(=O)[C@H](CO[C@@H]1O[C@H](CO)[C@@H](O)[C@H](O)[C@H]1O)NC(=O)[C@H](CCCCN)NC(=O)[C@H](CC(C)C)NC(=O)[C@H](C)NC(=O)[C@H](CCC(=O)O)NC(=O)[C@H](CCC(=O)O)NC(=O)C(C)(C)NC(=O)[C@H](CC(C)C)NC(=O)[C@H](CC(N)=O)NC(=O)CNC(=O)CNC(=O)[C@H](Cc1ccccc1)N(C)C(=O)CNC(=O)[C@@H](C)NC(=O)[C@@H](N)Cc1ccc(O)cc1)C(N)=O`, for which the Activity in assay [1] and in [3] was 0% throughout.
In the case of `CC(C)C[C@H](NC(=O)[C@H](CO[C@@H]1O[C@H](CO)[C@@H](O)[C@H](O)[C@H]1O)NC(=O)[C@H](CCCCN)NC(=O)[C@H](CC(C)C)NC(=O)[C@H](C)NC(=O)[C@H](CC(N)=O)NC(=O)[C@H](CCC(=O)O)NC(=O)C(C)(C)NC(=O)[C@H](CC(C)C)NC(=O)[C@H](CC(N)=O)NC(=O)CNC(=O)CNC(=O)[C@H](Cc1ccccc1)N(C)C(=O)CNC(=O)[C@@H](C)NC(=O)[C@@H](N)Cc1ccc(O)cc1)C(N)=O`, the Activity in [1] and in assay [3] was 0% each time. The Ki in assay [2] was found to be 1.2 µM.
On to `CC(C)C[C@H](NC(=O)[C@H](CO[C@@H]1O[C@H](CO)[C@@H](O)[C@H](O)[C@H]1O)NC(=O)[C@H](CCCCN)NC(=O)[C@H](CC(C)C)NC(=O)[C@H](C)NC(=O)[C@H](CCCCN)NC(=O)[C@H](CCC(=O)O)NC(=O)C(C)(C)NC(=O)[C@H](CC(C)C)NC(=O)[C@H](CC(N)=O)NC(=O)CCCCNC(=O)[C@H](CC(C)C)NC(=O)[C@H](Cc1ccccc1)NC(=O)CNC(=O)[C@@H](NC(=O)[C@@H](N)Cc1ccc(O)cc1)[C@@H](C)O)C(N)=O` (H-YTGFL[Ava]NL[Aib]EKALKS(βGlc)L-NH2), for which the Ki in assay [4] came to 0.0038 µM; in assay [2], 0.0014 µM; in [7], 0.012 µM. For the same compound, the Time in assay [8] was determined as 10 min; in assay [9] it was 30 min. The values for the A50 in [11] and in assay [12] were 0.36 µmol/kg and 0.371 nmol, respectively.
On to `CC1(C)SCCSC[C@@H](NC(=O)[C@@H](N)Cc2ccc(O)cc2)C(=O)N[C@@H](Cc2ccccc2)C(=O)N[C@H]1C(N)=O` (H-Y[dC]F[dPen]-NH2; linker 2-4 via CH2CH2), for which the results for the Ki in [13] and in assay [14] were 0.0248 µM and 2 µM, respectively.
Regarding `CC(C)C[C@H](NC(=O)[C@H](CO[C@@H]1O[C@H](CO)[C@@H](O)[C@H](O)[C@H]1O)NC(=O)[C@H](CCCCN)NC(=O)[C@H](CC(C)C)NC(=O)[C@H](C)NC(=O)[C@H](CCCCN)NC(=O)[C@H](CCC(=O)O)NC(=O)C(C)(C)NC(=O)[C@H](CC(C)C)NC(=O)[C@H](CC(N)=O)NC(=O)[C@@H]1CCCN1C(=O)[C@H](CC(C)C)NC(=O)[C@H](Cc1ccccc1)NC(=O)CNC(=O)[C@@H](NC(=O)[C@@H](N)Cc1ccc(O)cc1)[C@@H](C)O)C(N)=O`, the figures for the Ki in assay [4], in [2] and in assay [7] were 0.0036 µM, 0.0026 µM and 0.0023 µM, respectively. Also, the Time amounted to 10 min in assay [8] and 30 min in assay [9]. Besides, the A50 is 0.36 µmol/kg in assay [11] and 0.739 nmol in assay [12].
As for `CC(C)C[C@H](NC(=O)[C@H](CO[C@@H]1O[C@H](CO)[C@@H](O[C@@H]2O[C@H](CO)[C@@H](O)[C@H](O)[C@H]2O)[C@H](O)[C@H]1O)NC(=O)[C@H](CCCCN)NC(=O)[C@H](CC(C)C)NC(=O)[C@H](C)NC(=O)[C@H](CCCCN)NC(=O)[C@H](CCC(=O)O)NC(=O)C(C)(C)NC(=O)[C@H](CC(C)C)NC(=O)[C@H](CC(N)=O)NC(=O)CCCNC(=O)[C@H](CC(C)C)NC(=O)[C@H](Cc1ccccc1)NC(=O)CNC(=O)[C@@H](NC(=O)[C@@H](N)Cc1ccc(O)cc1)[C@@H](C)O)C(N)=O` (H-YTGFL[GABA]NL[Aib]EKALKS(X1)L-NH2), the values for the Ki in [4], in [2] and in assay [7] were 0.017 µM, 0.013 µM and 0.052 µM, respectively. The Time in assay [15] is 180 min. Besides, the A50 in [11] was 1.13 µmol/kg; in [12], 0.165 nmol.
